Assay results as given in ChEMBL document CHEMBL3102757, “Synthesis and evaluation of the antiparasitic activity of bis-(arylmethylidene) cycloalkanones” (Eur J Med Chem, 2014).
The source made the active and inactive calls. The calls are words filed in the database; no cut-off is given here.

Key:
[1] = biological target: Cruzipain (Trypanosoma cruzi) (UniProt P25779); test: Inhibition of Trypanosoma cruzi recombinant cruzaine using Z-FR-AMC as substrate at 100 uM preincubated for 10 mins measured for 5 mins by spectrophotometric analysis in presence of triton relative to DMSO-treated control
Cruzipain (Trypanosoma cruzi), sequence (P25779 123-467 limits assumed): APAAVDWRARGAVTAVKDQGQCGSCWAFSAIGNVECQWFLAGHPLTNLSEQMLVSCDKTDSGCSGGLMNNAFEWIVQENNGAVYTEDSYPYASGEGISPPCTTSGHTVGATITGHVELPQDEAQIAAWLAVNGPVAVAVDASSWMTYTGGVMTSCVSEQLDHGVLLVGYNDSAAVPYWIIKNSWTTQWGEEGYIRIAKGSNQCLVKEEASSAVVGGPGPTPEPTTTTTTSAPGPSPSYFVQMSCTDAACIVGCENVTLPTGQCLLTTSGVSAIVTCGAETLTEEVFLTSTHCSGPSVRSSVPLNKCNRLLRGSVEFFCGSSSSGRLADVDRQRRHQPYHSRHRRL
Method in brief: (§1)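 Fluorescence at ex 340/em 440 nm followed 5 min. Compounds screened at 100 µM. The main screen used 0.01% Triton without pre-incubation. Checks used 0.1% or no Triton and a 10-min pre-incubation. Triplicates, activity versus DMSO control.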

[2] = biological target: Cruzipain (Trypanosoma cruzi) (UniProt P25779); test: Inhibition of Trypanosoma cruzi recombinant cruzaine using Z-FR-AMC as substrate at 100 uM preincubated for 10 mins measured for 5 mins by spectrophotometric analysis relative to DMSO-treated control; method in brief: as §1
[3] = biological target: T1, Glutathione reductase, mitochondrial (Homo sapiens, UniProt P00390); test: Inhibition of human recombinant glutathione reductase using glutathione as substrate preincubated for 30 mins by colorimetric assay
T1 sequence (P00390 whole entry): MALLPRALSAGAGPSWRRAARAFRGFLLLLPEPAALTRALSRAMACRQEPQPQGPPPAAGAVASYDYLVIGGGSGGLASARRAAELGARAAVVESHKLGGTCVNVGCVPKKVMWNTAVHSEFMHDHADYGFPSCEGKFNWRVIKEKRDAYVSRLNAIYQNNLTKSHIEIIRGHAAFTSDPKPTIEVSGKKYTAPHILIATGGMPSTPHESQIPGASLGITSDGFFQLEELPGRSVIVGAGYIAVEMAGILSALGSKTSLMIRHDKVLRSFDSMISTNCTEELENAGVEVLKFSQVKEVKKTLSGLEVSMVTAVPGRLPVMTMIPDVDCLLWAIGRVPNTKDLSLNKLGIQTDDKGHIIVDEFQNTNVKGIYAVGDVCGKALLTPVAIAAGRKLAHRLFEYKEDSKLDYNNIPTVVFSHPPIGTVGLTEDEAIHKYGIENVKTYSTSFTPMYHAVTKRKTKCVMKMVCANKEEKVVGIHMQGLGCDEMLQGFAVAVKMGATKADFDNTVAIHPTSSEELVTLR
Method in brief: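 Recombinant human glutathione reductase (10 mU) in 100 mM potassium phosphate pH 7.0, 1 mM EDTA, 400 µM NADPH. Pre-incubated with compound 30 min at 27 °C. Started with oxidized glutathione (10 µL of 1 mM stock). […] Carmustine positive control.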

Trypanosoma cruzi = test: Trypanocidal activity against Trypanosoma cruzi Tulahuen amastigotes infected in mouse L929 cells assessed as parasite growth inhibition after 7 days by beta-galactosidase assay; type: functional, organism-based; settings: L929, 168 h
Method in brief: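 L-929 fibroblasts (4.0×10^3/well) infected with β-galactosidase-expressing Tulahuen trypomastigotes (4.0×10^4/well) for 2 h, then washed. Compounds added at 48 h, in tetraplicate, RPMI without phenol red plus 10% FBS. After 7 days, chlorophenol red β-D-galactopyranoside (100 µM) and 0.1% Nonidet P-40 added overnight at 37 °C. Read at 570 nm as % growth inhibition. Benznidazole control.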

Trypanothione reductase = Trypanothione reductase (Trypanosoma cruzi, UniProt P28593); test: Inhibition of Trypanosoma cruzi trypanothione reductase expressed in Escherichia coli BL21(DE3) assessed as reduction of oxidized trypanothione preincubated for 30 mins measured for 30 mins by spectrophotometric analysis
Trypanothione reductase, sequence (P28593 whole entry): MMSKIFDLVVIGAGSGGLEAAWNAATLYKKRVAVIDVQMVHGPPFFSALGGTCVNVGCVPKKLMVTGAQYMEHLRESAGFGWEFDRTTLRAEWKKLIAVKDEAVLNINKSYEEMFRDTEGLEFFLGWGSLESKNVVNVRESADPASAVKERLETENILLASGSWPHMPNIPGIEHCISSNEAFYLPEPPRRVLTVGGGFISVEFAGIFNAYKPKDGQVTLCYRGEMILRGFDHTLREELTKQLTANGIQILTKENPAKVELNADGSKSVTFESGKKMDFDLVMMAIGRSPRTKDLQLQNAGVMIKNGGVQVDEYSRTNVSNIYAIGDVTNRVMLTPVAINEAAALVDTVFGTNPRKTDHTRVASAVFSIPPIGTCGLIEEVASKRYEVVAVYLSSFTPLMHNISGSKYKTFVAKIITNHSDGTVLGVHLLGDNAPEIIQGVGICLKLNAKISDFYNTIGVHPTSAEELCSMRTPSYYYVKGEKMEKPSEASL

Leishmania amazonensis = test: Antileishmanial activity against Leishmania amazonensis IFLA/BR/1967/PH-8 promastigotes assessed as parasite growth inhibition after 48 hrs by MTT assay; settings: IFLA/BR/1967/PH-8, 48 h
[4] = Selectivity index, ratio of CC50 for mouse peritoneal macrophages to IC50 for Leishmania amazonensis IFLA/BR/1967/PH-8 promastigotes; type: functional
Method in brief: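 Ratio of peritoneal macrophage CC50 (MTT, 24 h) to promastigote IC50 (MTT, 48 h).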

[5] = Cytotoxicity against mouse peritoneal macrophages after 24 hrs by MTT assay; type: cell-based, Peritoneal macrophage cell
Method in brief: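 Murine peritoneal macrophages (5×10^5) cultured 24 h with a range of compound concentrations. Viability read by MTT, given as % lysis relative to cultures treated with amphotericin B (1 µg/mL).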

[6] = Cytotoxicity against mouse L929 cells after 96 hrs by Alamar blue assay; type: cell-based
Method in brief: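 L-929 fibroblasts seeded at 4.0×10^3 per well, same culture timing as the infection assay, exposed to rising concentrations for 96 h in tetraplicate. alamarBlue added, absorbance at 570 and 600 nm after 4–6 h. Viability as % reduction versus untreated cells. CC50 by linear interpolation.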

[7] = Selectivity index, ratio of CC50 for mouse L929 cells to IC50 for Trypanosoma cruzi Tulahuen amastigotes; type: functional
Method in brief: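 Ratio of L-929 CC50 (alamarBlue, 96 h) to amastigote IC50 from the β-galactosidase infection assay.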

Row | SMILES | inhibition [1] | inhibition [2] | IC50 [3] | IC50 (Trypanosoma cruzi) | IC50 (Trypanothione reductase) | IC50 (Leishmania amazonensis) | Ratio CC50/IC50 [4] | CC50 at 24 h [5] | CC50 at 96 h [6] | Ratio CC50/IC50 [7]
1 | O=C1/C(=C/c2ccncc2)CC/C1=C\c1ccncc1 | inactive | 23% | > 100 µM | > 250 µM | > 100 µM | – | – | – | – | –
2 | C[C@@H]1[C@H](O)[C@@H](C)/C=C/C=C/C=C/C=C/C=C/C=C/C=C/[C@H](O[C@@H]2O[C@H](C)[C@@H](O)[C@H](N)[C@@H]2O)C[C@@H]2O[C@](O)(C[C@@H](O)C[C@@H](O)[C@H](O)CC[C@@H](O)C[C@@H](O)CC(=O)O[C@H]1C)C[C@H](O)[C@H]2C(=O)O [AMPHOTERICIN B] | – | – | – | – | – | 0.08 µM | 8.8 | 0.7 µM | – | –
3 | O=C1/C(=C/c2ccccc2)CC/C1=C\c1ccccc1 | – | – | > 100 µM | 73 µM | > 100 µM | 46.6 µM | 1.6 | 76.2 µM | 375 µM | 5.1
4 | O=C1/C(=C/c2ccc[nH]2)CC/C1=C\c1ccc[nH]1 | – | – | > 100 µM | > 250 µM | > 100 µM | 14.7 µM | 3.8 | 55.8 µM | – | –
5 | O=C1/C(=C/c2ccnc3ccccc23)CCC/C1=C\c1ccnc2ccccc12 | inactive | 42% | > 100 µM | > 250 µM | > 100 µM | 0.6 µM | 1 | 0.6 µM | – | –
6 | CN(C)c1ccc(/C=C2\CCC/C(=C\c3ccc(N(C)C)cc3)C2=O)cc1 | – | – | > 100 µM | > 250 µM | > 100 µM | 18.6 µM | 1.1 | 20.8 µM | – | –
7 | O=C(Cn1ccnc1[N+](=O)[O-])NCc1ccccc1 [BENZNIDAZOLE] | – | – | – | – | – | – | – | – | > 1000 µM | >262
8 | O=C1/C(=C/c2cccc3cnccc23)CC/C1=C\c1cccc2cnccc12 | – | – | > 100 µM | 31.3 µM | > 100 µM | 0.9 µM | 23.8 | 21.4 µM | 500 µM | 16
9 | CN(C)c1ccc(/C=C2\CC/C(=C\c3ccc(N(C)C)cc3)C2=O)cc1 | – | – | > 100 µM | > 250 µM | > 100 µM | 44.1 µM | 0.4 | 17.6 µM | – | –
10 | O=C1/C(=C/c2cccc3cnccc23)CCC/C1=C\c1cccc2cnccc12 | inactive | 19% | > 100 µM | 68.7 µM | > 100 µM | 8.4 µM | 9.3 | 78.1 µM | 188 µM | 2.7
11 | Cc1ccc(/C=C2\CCC/C(=C\c3ccc(C)cc3)C2=O)cc1 | inactive | 32% | > 100 µM | 230 µM | > 100 µM | 110 µM | 0.2 | 19.7 µM | 250 µM | 1.1
12 | O=C1/C(=C/c2ccccc2)CCC/C1=C\c1ccccc1 [2,6-DIBENZYLIDENECYCLOHEXANONE] | inactive | 31% | > 100 µM | > 250 µM | 45.8 µM | 8.4 µM | 6 | 50.6 µM | – | –
13 | O=C1/C(=C/c2ccc(Cn3cc(CCO)nn3)cc2)CC/C1=C\c1ccc(Cn2cc(CCO)nn2)cc1 | inactive | 16% | > 100 µM | > 250 µM | > 100 µM | 50.9 µM | 1.2 | 60.4 µM | – | –
14 | O=C1/C(=C/c2ccncc2)CCC/C1=C\c1ccncc1 | inactive | 66% | > 100 µM | > 250 µM | 14.7 µM | 1.2 µM | 19.9 | 23.9 µM | – | –
15 | O=NN(CCCl)C(=O)NCCCl [CARMUSTINE] | – | – | 8.1 µM | – | – | – | – | – | – | –
16 | [N-]=[N+]=NCc1ccc(/C=C2\CC/C(=C\c3ccc(CN=[N+]=[N-])cc3)C2=O)cc1 | – | – | 228 µM | > 250 µM | > 100 µM | – | – | – | – | –
17 | O=C1/C(=C/c2ccnc3ccccc23)CC/C1=C\c1ccnc2ccccc12 | – | – | > 100 µM | 7 µM | > 100 µM | 4.9 µM | 0.8 | 3.7 µM | 25.3 µM | 3.6
18 | O=C1/C(=C/c2ccc(Cn3cc(-c4ccccc4)nn3)cc2)CC/C1=C\c1ccc(Cn2cc(-c3ccccc3)nn2)cc1 | – | – | > 100 µM | > 250 µM | > 100 µM | – | – | – | – | –
19 | O=C1/C(=C/c2ccc([N+](=O)[O-])cc2)CC/C1=C\c1ccc([N+](=O)[O-])cc1 | inactive | 35% | > 100 µM | > 250 µM | > 100 µM | – | – | – | – | –
20 | O=C1/C(=C/c2ccc[nH]2)CCC/C1=C\c1ccc[nH]1 | – | – | > 100 µM | 249 µM | > 100 µM | 5.3 µM | 15.7 | 83.2 µM | 375 µM | 1.5
21 | Cc1ccc(/C=C2\CC/C(=C\c3ccc(C)cc3)C2=O)cc1 | – | – | > 100 µM | > 250 µM | > 100 µM | 52.6 µM | 0.7 | 39.4 µM | – | –
